The target in assay [1] is T1, Prostaglandin E2 receptor EP3 subtype (Mus musculus, UniProt P30557).
T1 sequence (P30557 whole entry): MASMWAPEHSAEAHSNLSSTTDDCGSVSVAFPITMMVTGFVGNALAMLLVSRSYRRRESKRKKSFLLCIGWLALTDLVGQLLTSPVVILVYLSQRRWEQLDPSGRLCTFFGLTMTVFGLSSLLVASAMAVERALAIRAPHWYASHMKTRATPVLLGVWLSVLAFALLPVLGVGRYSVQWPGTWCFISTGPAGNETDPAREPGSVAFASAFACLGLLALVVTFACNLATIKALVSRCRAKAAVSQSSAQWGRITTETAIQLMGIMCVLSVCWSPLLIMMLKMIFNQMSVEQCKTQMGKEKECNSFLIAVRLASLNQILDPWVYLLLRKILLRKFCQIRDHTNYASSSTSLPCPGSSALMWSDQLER
The assay is described as follows: Displacement of [3H]-PGE2 from mouse EP3 receptor expressed in CHO cells after 60 mins by liquid scintillation counting. Format: cell-based. Put shortly:
(§1)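 Membranes from CHO cells stably expressing mEP1, mEP2, mEP3a, mEP4 or mFP were used. The radioligand was 2.5 nM [³H]PGE₂ for EP receptors and 2.5 nM [³H]PGF2α for FP. Buffer was 10 mM KH₂PO₄–KOH pH 6.0 with 1 mM EDTA, 10 mM MgCl₂ and 100 mM NaCl. Incubation was at room temperature, 20 min for mEP1 and 60 min for the others. Samples were filtered on GF/B, washed with phosphate/NaCl pH 6.0, dried 60 min at 60 °C and scintillation counted.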
For orientation: Displacement assays read how much labelled ligand stays bound in the presence of the test substance.

In assay [2] the target is Prostaglandin F2-alpha receptor (Mus musculus, UniProt P43117). The assay is described as follows: Displacement of [3H]-PGF2-alpha from mouse FP receptor expressed in CHO cells after 60 mins by liquid scintillation counting. Format: cell-based. Put shortly: as §1
Sequence of Prostaglandin F2-alpha receptor (P43117 whole entry): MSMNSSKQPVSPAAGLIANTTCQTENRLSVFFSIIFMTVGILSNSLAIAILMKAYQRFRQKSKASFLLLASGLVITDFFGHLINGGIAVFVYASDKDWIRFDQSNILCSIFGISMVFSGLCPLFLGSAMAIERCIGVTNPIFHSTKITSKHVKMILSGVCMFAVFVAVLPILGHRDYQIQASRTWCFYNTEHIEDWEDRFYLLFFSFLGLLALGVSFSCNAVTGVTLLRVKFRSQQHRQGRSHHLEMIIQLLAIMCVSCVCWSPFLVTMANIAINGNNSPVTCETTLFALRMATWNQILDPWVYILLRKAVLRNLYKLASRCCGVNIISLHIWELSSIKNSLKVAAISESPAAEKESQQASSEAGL
For assay [3], the target named is T2, Prostaglandin D2 receptor (Mus musculus, UniProt P70263).
T2 sequence (P70263 whole entry): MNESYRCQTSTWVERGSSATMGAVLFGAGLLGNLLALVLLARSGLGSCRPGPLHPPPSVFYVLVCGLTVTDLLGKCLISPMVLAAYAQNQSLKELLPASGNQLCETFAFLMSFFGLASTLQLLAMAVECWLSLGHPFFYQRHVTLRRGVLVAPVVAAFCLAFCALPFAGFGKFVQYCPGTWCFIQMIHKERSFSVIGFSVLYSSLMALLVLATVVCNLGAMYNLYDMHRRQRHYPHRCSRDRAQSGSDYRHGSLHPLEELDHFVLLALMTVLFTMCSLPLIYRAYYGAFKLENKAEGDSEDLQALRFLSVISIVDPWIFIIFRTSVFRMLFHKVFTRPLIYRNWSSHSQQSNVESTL
The assay is described as follows: Antagonist activity at mouse DP receptor expressed in CHO cells assessed as inhibition of PGD2-induced cAMP accumulation after 10 mins by enzyme immunoassay in the presence of 0.1% BSA. Type of assay: functional, cell-based. A digest of the protocol:
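CHO cells stably expressing mDP were seeded at 1 × 10⁵ cells/well and grown 2 days. They were preincubated about 10 min at 37 °C in MEM with Diclofenac, then given assay medium (MEM, 0.1% BSA, 1 mM IBMX, Diclofenac). Test compound at various concentrations plus 10 nM PGD₂ was added for 10 min at 37 °C. The reaction was stopped with ice-cold 10% TCA and TCA was extracted. cAMP was measured by EIA. IC50 came from cAMP relative to the PGD₂-only maximum.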
Background: cAMP levels reflect the balance of adenylyl cyclase and phosphodiesterase activity.

The target of assay [4] is T3, Prostaglandin E2 receptor EP1 subtype (Mus musculus, UniProt P35375).
T3 sequence (P35375 whole entry): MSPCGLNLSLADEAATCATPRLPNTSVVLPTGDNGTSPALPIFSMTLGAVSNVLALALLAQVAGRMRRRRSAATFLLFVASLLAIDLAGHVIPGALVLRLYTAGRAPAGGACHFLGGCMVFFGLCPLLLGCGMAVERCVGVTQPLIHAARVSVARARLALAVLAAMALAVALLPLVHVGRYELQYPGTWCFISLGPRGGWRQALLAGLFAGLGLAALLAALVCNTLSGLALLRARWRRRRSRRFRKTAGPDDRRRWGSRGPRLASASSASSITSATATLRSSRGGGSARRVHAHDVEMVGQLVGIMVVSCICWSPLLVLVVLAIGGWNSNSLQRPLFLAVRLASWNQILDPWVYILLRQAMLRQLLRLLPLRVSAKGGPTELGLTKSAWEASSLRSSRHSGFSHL
The assay is described as follows: Displacement of [3H]-PGE2 from mouse EP1 receptor expressed in CHO cells after 20 mins by liquid scintillation counting. Format: cell-based. Put shortly:
as §1

Assay [5] deals with T2, Prostaglandin D2 receptor. The assay is described as follows: Displacement of [3H]-PGD2 from mouse DP receptor expressed in CHO cells after 20 mins by liquid scintillation counting. Type of assay: cell-based. Put shortly:
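Membranes from CHO cells stably expressing mDP were incubated with 2.5 nM [³H]PGD₂ and compounds at various concentrations. Buffer was 25 mM HEPES–NaOH pH 7.4 with 1 mM EDTA, 5 mM MgCl₂ and 10 mM MnCl₂, for 20 min at room temperature. Samples were filtered on GF/B and washed with Tris–HCl pH 7.4, NaCl, 0.01% BSA. Filters were dried 60 min at 60 °C and read by scintillation counting. Nonspecific binding was set with excess unlabeled PGD₂.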

For assay [6], the target named is Prostaglandin E2 receptor EP2 subtype (Mus musculus, UniProt Q62053). The assay is described as follows: Displacement of [3H]-PGE2 from mouse EP2 receptor expressed in CHO cells after 60 mins by liquid scintillation counting. Type of assay: cell-based. A digest of the protocol:
as §1

The target of the next assay is Prostacyclin receptor (Homo sapiens, UniProt P43119). The assay is described as follows: Displacement of [3H]-Iloprost from human IP receptor expressed in CHO cells after 30 mins by liquid scintillation counting. Type of assay: cell-based. Put shortly:
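Membranes from CHO cells expressing hIP were incubated with 5.0 nM [³H]Iloprost and compounds at various concentrations. Buffer was 50 mM Tris–HCl pH 7.5 with 1 mM EDTA and 10 mM MgCl₂, for 30 min at room temperature. Samples were filtered on GF/B, washed with 10 mM Tris–HCl/100 mM NaCl pH 7.5, dried 60 min at 60 °C and scintillation counted.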

The next assay addresses T4, Thromboxane A2 receptor (Homo sapiens, UniProt P21731).
T4 sequence (P21731 whole entry): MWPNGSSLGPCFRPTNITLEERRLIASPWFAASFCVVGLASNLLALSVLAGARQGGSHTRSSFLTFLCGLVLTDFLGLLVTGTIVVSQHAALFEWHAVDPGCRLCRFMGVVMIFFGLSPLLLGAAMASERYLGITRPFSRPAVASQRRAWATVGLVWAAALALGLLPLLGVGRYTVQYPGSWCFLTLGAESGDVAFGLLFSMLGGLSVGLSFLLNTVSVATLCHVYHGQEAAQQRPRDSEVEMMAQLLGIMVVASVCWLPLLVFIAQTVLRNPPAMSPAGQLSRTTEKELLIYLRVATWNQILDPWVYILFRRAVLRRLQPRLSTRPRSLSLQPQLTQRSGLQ
The assay is described as follows: Displacement of [3H]-SQ29548 from human TP receptor expressed in CHO cells after 30 mins by liquid scintillation counting. Type of assay: cell-based. Put shortly: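 Membranes from CHO cells expressing hTP were incubated with 5.0 nM [³H]-SQ29548 and compounds at various concentrations. Buffer was 10 mM Tris–HCl pH 7.5 with 100 mM NaCl, for 30 min at room temperature. Samples were filtered on GF/B, washed with the same buffer, dried 60 min at 60 °C and scintillation counted. Nonspecific binding was set with excess unlabeled SQ29548.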

Assay [7] deals with Prostaglandin E2 receptor EP4 subtype (Mus musculus, UniProt P32240). The assay is described as follows: Displacement of [3H]-PGE2 from mouse EP4 receptor expressed in CHO cells after 60 mins by liquid scintillation counting. Type of assay: cell-based. A digest of the protocol: as §1
Sequence of Prostaglandin E2 receptor EP4 subtype (P32240 whole entry): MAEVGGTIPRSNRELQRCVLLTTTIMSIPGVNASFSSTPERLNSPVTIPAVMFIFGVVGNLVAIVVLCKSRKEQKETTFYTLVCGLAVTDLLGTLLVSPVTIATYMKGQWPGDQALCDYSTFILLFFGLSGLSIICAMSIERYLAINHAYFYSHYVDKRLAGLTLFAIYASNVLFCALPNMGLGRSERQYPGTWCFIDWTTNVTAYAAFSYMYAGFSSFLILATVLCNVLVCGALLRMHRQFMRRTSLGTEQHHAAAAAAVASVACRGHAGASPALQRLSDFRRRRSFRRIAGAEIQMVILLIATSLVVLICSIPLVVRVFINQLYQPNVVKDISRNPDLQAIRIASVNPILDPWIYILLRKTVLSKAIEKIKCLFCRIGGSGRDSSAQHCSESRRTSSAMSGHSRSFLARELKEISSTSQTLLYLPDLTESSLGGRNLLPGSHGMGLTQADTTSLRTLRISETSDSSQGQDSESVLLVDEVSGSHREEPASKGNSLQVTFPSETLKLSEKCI
The test system of assay [8] is Cavia porcellus. The assay is described as follows: Inhibition of OVA-induced vascular permeability in guinea pig conjunctiva at 3 mg/kg, po administered 1 hr before antigen challenge measured after 30 mins. Format: functional. A digest of the protocol:
(§2)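 Male Hartley guinea pigs were sensitized i.p. with OVA (1 mg) plus inactivated Bordetella pertussis. Two weeks later they were challenged with topical OVA (1%, 20 µL/eye), followed at once by Evans blue (20 mg/kg iv). Compound was given orally 1 h before challenge. After 30 min, conjunctiva was removed and extracted in DMF at 37 °C. Dye was read at 620 nm against a standard curve.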

Assay [9] relates to Cavia porcellus. The assay is described as follows: Inhibition of OVA-induced vascular permeability in guinea pig conjunctiva at 1 mg/kg, po administered 1 hr before antigen challenge measured after 30 mins. Format: functional. Put shortly: as §2

Sequence of Prostacyclin receptor (P43119 whole entry): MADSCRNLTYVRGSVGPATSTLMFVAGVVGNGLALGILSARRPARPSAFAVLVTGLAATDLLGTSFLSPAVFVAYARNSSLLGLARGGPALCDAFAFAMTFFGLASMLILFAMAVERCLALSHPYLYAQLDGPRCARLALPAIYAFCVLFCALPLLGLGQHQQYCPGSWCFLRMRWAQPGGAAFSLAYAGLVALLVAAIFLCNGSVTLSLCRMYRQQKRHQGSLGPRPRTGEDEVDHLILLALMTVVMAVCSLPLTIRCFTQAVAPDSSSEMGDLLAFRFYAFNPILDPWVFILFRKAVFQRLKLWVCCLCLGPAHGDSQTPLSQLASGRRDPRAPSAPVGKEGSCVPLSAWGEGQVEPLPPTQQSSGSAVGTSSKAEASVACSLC
Sequence of Prostaglandin E2 receptor EP2 subtype (Q62053 whole entry): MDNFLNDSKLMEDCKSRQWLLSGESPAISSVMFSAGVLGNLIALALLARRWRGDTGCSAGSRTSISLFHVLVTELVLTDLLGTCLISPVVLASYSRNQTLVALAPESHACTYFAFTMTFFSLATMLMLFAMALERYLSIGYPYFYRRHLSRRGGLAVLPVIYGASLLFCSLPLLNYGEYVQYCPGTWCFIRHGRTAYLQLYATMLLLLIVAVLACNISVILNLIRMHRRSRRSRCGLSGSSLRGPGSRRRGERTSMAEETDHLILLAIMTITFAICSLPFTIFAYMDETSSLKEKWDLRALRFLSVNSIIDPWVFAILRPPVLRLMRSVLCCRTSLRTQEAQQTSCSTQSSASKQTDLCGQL

`Cc1ccc2c(c1)c(CC(=O)O)c(C)n2C(=O)c1ccc(OC[C@@H]2CN(C)c3ccccc3O2)cc1`: the Ki came out at 2800 nM in [1]; 1700 nM in assay [2]; 5200 nM in assay [4]; 28 nM in assay [5]; 340 nM in assay [6]; 1100 nM at Prostacyclin receptor. The Ki was over 10000 nM on Thromboxane A2 receptor and 3600 nM in assay [7]. In addition, the half-maximal inhibitory concentration (IC50) in assay [3] was 4.3 nM.
As for `Cc1c(CC(=O)O)c2cc(F)ccc2n1C(=O)c1ccc(OC[C@@H]2CN(C)c3ccccc3O2)cc1`, the Ki is 1900 nM in assay [1]; 1700 nM in [2]; over 10000 nM in [4]; 5.7 nM in assay [5]; 250 nM in assay [6]; 320 nM on Prostacyclin receptor. Besides, the inhibitory constant (Ki) (on Thromboxane A2 receptor; in assay [7]) was over 10000 nM each time. Also, in [3], the IC50 was 1.8 nM.
Consider `Cc1cc(OC[C@@H]2CN(C)c3ccccc3O2)ccc1C(=O)n1c(C)c(CC(=O)O)c2ccccc21`, for which the Ki came out at 3600 nM in [1]; 2600 nM in [2]; 2900 nM in [4]; 3.5 nM in assay [5]; 500 nM in assay [6]; 130 nM at Prostacyclin receptor. The molecule also showed a Ki in [7] of over 10000 nM. Also, the IC50 in [3] is 1.1 nM; at Thromboxane A2 receptor, over 10000 nM. The molecule also displayed an inhibition in vivo at 3 mg/kg in the assay on Cavia porcellus [8] of 29%.
Turning to `Cc1c(CC(=O)O)c2ccccc2n1C(=O)c1ccc(OC[C@@H]2CN(C)c3ccccc3O2)cc1Cl`, the Ki in assay [1] is over 10000 nM; in assay [4] it was over 10000 nM; in assay [5], 4.4 nM; in [6] it was 600 nM; on Prostacyclin receptor, 92 nM; in [7], over 10000 nM. Moreover, the 50% inhibitory concentration (IC50) in [3] turned out to be 2.2 nM. In the assay on Cavia porcellus [8], this molecule registered an inhibition in vivo at 3 mg/kg of 48%.
For `Cc1c(CC(=O)O)c2cc(F)ccc2n1C(=O)c1ccc(OC[C@@H]2CN(C)c3ccccc3O2)cc1Cl`, the Ki in assay [1] is 3200 nM; in assay [2], 1200 nM; in assay [4], over 10000 nM; in [5] it was 5.2 nM; in assay [6], 370 nM; at Prostacyclin receptor it was 200 nM. This molecule returned a Ki in assay [7] of 4100 nM. Moreover, the values for the half-maximal inhibitory concentration (IC50) (in assay [3]; on Thromboxane A2 receptor) were 1.6 nM and over 10000 nM, respectively. At 3 mg/kg the inhibition in vivo in the assay with Cavia porcellus [8] was 52%.
For `CCN1c2ccccc2C[C@@H]1COc1ccc(C(=O)n2c(C)c(CC(=O)O)c3ccccc32)c(C)c1`, the Ki in assay [1] was 2800 nM; in assay [2], 1400 nM; in assay [4], over 10000 nM; in assay [5] it was 4.8 nM; in assay [6] it was 2700 nM; on Prostacyclin receptor, 2200 nM. The molecule further registered a Ki in assay [7] of 1600 nM. The molecule also gave an inhibition in vivo at 1 mg/kg in the assay with Cavia porcellus [9] of 42%. Moreover, the results for the IC50 (in [3]; on Thromboxane A2 receptor) were 2.2 nM and 7600 nM, respectively.
As to `Cc1cc2c(CC(=O)O)cccc2n1C(=O)c1ccc(OC[C@@H]2CN(C)c3ccccc3O2)cc1`, the inhibition in vivo at 1 mg/kg in the assay with Cavia porcellus [9] came to 23%. The inhibition constant (Ki) in assay [2] was 3100 nM; in assay [5], 16 nM; at Prostacyclin receptor, 37 nM; at Thromboxane A2 receptor, 260 nM; in [7], over 10000 nM. In assay [3], the IC50 turned out to be 2.4 nM. This molecule yielded an inhibition in vivo at 3 mg/kg with Cavia porcellus [8] of 41%.

In general, Ki refers to a measure of affinity in units of concentration, obtained from inhibition or displacement. As usually defined, the IC50 is the concentration needed to halve the response being measured. For orientation: inhibition in vivo means the share of the control response that was lost under treatment. Read a high inhibition in vivo as a strong effect.

The record behind these values is ChEMBL document CHEMBL1811829, “Discovery of selective indole-based prostaglandin D₂ receptor antagonist” (Bioorg Med Chem, 2011).
